From PubChem BioAssay
The list is not random: actives were taken first. Their share in the collection is about 2.7%.
Rev-erbA mod – modulators of human Rev-erb alpha DNA binding. Rev-erbα–FITC-DNA binding, fluorescence polarization, 90 min. hit rate 0.79% among 370,000. activity, % at 10 µM. P20393;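 active = activity above about 14%, limit read from the data; passing the limit was not always enough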;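 also: 0% = DMSO wells with 35 nM protein and 100% = DMSO wells with 750 nM protein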
MsrA inhibitor – bovine MsrA inhibition | purified bovine MsrA, absorbance read-out | inhibition, % at 15.5 µM | hit rate 0.75% among 360,000 | AID 651718;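 also: 0% = vehicle wells with enzyme and 100% = reference inhibitor wells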
ARFGAP1 inhibitor – inhibitors of rat ARFGAP1. Q62848. Arfgap1-stimulated ARF1 GTP hydrolysis, GDP FP detection. inhibition, % at 16.5 µM. hit rate 0.26% among 360,000. AID 651572;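 active = inhibition above a per-plate limit, mean inhibition of low control wells plus 3 SD, cut at about 25% in these data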;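 also: 0% = DMSO wells with enzyme and 100% = wells lacking Arfgap1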
Target sequence (Q62848 1-136 limits assumed): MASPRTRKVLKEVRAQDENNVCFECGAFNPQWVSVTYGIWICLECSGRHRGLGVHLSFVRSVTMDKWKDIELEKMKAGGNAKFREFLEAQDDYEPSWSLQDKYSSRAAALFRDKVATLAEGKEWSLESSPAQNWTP
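system = rat Arfgap1 catalytic domain, aa 1-136 | technique = FP, GDP Alexa 633 tracer displaced from anti-GDP antibody, 620/688 nm | compound = one concentration, 16.5 µM, DMSO 1.26% | medium = HEPES-based buffer, pH 7.5 | timing = compound-enzyme preincubation 20 min, reaction 120 min, detection 60 min, 25 °C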
HGIII-sPLA2 inh – Blocks human group III sPLA2 activity; hit rate 0.56% among 370,000; AID 743126; inhibition, % at 12.2 µM; QFRET BODIPY PC-A2 liposome hydrolysis, fluorescence; Q9NZ20;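 active = inhibition above mean plus 3 SD of compounds lying within the high and low control bounds, cut at about 19% in these data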;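 also: 0% = median of test compound wells and 100% = no enzyme DMSO wells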
ASAP1 GAP inh – ASAP1 ArfGAP inhibition | inhibition, % at 16.5 µM | hit rate 0.19% among 360,000 | ASAP1-stimulated ARF1 GTP hydrolysis, GDP FP detection; in the data active = inhibition above about 25%;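 also: 0% = vehicle with enzyme and substrate and 100% = no enzyme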
Target sequence (Q9ULH1 325-724 limits assumed): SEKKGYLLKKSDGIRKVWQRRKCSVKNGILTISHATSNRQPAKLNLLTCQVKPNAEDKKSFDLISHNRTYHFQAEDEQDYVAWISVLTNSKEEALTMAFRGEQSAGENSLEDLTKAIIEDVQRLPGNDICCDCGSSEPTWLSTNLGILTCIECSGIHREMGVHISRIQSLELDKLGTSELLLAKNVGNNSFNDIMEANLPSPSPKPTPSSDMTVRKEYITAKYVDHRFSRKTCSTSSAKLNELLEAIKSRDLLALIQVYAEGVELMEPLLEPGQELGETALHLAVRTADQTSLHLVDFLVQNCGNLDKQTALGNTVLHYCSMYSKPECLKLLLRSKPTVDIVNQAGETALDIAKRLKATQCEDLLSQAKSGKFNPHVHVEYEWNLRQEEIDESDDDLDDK
MsrA act – activates bovine MsrA enzyme. purified bovine MsrA, absorbance read-out. activation, % at 10.6 µM. hit rate 0.3% among 360,000; in the data active = activation above about 7.5%;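 also: 0% = vehicle and 100% = reference activator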
MsrA conf – bovine MsrA inhibition, confirmed. shares compounds with MsrA inhibitor. purified bovine MsrA, absorbance read-out. inhibition, % at 15.5 µM. hit rate 41% among 2,300. AID 651822;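 also: coupled to thioredoxin reductase with NADPH and selenocystamine and DMSO as substrate; 0% = vehicle only and 100% = full effect of reference inhibitor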
* = called active by the depositor; / = no result shown; ! = a repeat was not active. Rule as the data show it, unless noted: active = inhibition above about 4.5%; inactive = the rest.

SMILES	Rev-erbA mod	MsrA inhibitor	ARFGAP1 inhibitor	HGIII-sPLA2 inh	ASAP1 GAP inh	MsrA act	MsrA conf
COc1ccc(/C=N/Nc2nccnc2Cl)c(OC)c1	-1	2	4	3	-8	-4	/
O=C(/C=C/c1cccs1)Nc1cccc(NC(=O)/C=C/c2cccs2)n1	3	7.4*	8	6	3	-11	6.0*
c1ccc(N=Nc2cn[nH]c2-c2ccco2)cc1	-4	6.9*	-1	-25	-4	-4	5
CN(C)c1ccc(/C=N/NC(=O)c2cccc(N3CCCC3=O)c2)cc1	2	7.2*	-1	6	1	-5	7.0*
Cc1cccc(NC(=S)NC(=O)/C=C/c2ccco2)c1	0	25*	-7	3	-4	-5	1
O=C(O)c1ccc(N/N=C/c2cc3ccccc3nc2Cl)cc1	3	2	-1	-13	-2	-8	/
Cc1cc2c(=Cc3ccc(N(C)C)cc3)c3ccccc3n2[n+]1C	7	1	14	18	-5	4	/
Clc1cncc(Cl)c1N/N=C/c1ccncc1	2	4.9*	-6	12	-2	-5	4
COc1cccc(C2=CC(c3cccs3)n3nnnc3N2)c1 (centres undefined)	-2	14*	3	-8	11	-2	-1
COC(=O)c1sccc1NC(=O)c1ccc(Br)o1	2	5.7*	7	-1	-9	2	3
COc1cccc(-c2cccc(NC(=O)C3CCN(CCCn4cccn4)CC3)c2)c1	-11	0	3	-1	-1	1	/
Cn1nccc1C(=O)Nc1sc2c(c1C#N)CCCC2	-2	4	-19	6	-9	-10	/
COc1ccc2cc3[n+](cc2c1OC)CCc1cc2c(cc1-3)OCO2	-1	6.6*!	0	4	-4	-7	5.4*
Cc1ccc(NC(=O)c2ccc(-c3nn(C)c(=O)c4ccccc34)cc2)cc1	13	1	16	6	7	3	/
Cc1ccc(NC(=O)Cn2nnc(C(=O)Nc3ccc(F)c(Cl)c3)c2N)cc1	3	-1	15	-1	1	-10	/
Cc1cccc(C)c1NC(=O)C1(C)CSCC(=O)N1Cc1ccco1 (centres undefined)	4	-1	4	6	-4	/	/
Cc1ccc2nc(/C(C#N)=N/O)[nH]c2c1	1	5.1*	4	-22	8	-6	3
O=C1c2ccccc2C(=O)C1c1ccc(O)cc1	-2	4.9*	11	-10	10	-5	3
Fc1ccccc1Nc1nc2ccccc2n2nnnc12	-11	11*	-8	-11	-11	-4	7.3*
CCOC(=O)c1cc2c(c(-c3ccccc3)n1)[C@H](CCO)N(S(=O)(=O)C(C)(C)C)C2	-4	1	1	9	-1	-2	/
COc1ccc(S(=O)(=O)N2CCCCC2c2cc(C(=O)Nc3ccc4c(c3)OCO4)no2)cc1 (centres undefined)	-6	-1	10	-7	-1	-11	/
CCOc1cc(/C=C2\SC(=N)N(c3nonc3N)C2=O)ccc1OCC(N)=O	-5	0	6	-2	-8	-4	/
Cc1cccc2cc(C(c3nnnn3Cc3ccccc3)N3CCN(C)CC3)c(=O)[nH]c12 (centres undefined)	/	/	/	/	/	-2	/
CO/N=C/C(C#N)=C/c1ccc(OC)c(OC)c1	-3	5.1*	3	2	6	-4	3
Cn1cc([N+](=O)[O-])c(C(=O)N/N=C/c2ccc3c(c2)OCO3)n1	4	4.9*	-5	8	6	-3	3
SMILES	Rev-erbA mod	MsrA inhibitor	ARFGAP1 inhibitor	HGIII-sPLA2 inh	ASAP1 GAP inh	MsrA act	MsrA conf
C[C@H](O)[C@@H]1CN2CCc3c([nH]c4cccc(-c5ccccc5)c34)[C@@H]2C[C@@H]1N(C)C(=O)Nc1ccccc1	10	/	/	-7	/	/	/
O=C(O)CSc1cc(NS(=O)(=O)c2ccc(Br)cc2)c2ccccc2c1O	-1	4.9*	-1	-6	3	9.3*	-1
COc1ccc(C=CC(C)=NNC(=O)c2ccncc2)cc1	-1	5.3*	-10	-1	-12	-4	6.0*
CSc1nc2[nH]c3c(c2c2nnnn12)CCCC3	6	12*	-8	2	10	-11	10*
Cc1cc(C(F)(F)F)n2nc(-c3cnn(C)c3C(F)(F)F)cc2n1	4	1	0	0	4	7.7*	/
Oc1ccc(/C=N/Nc2nccnc2Cl)c(O)c1	9	5.1*	-4	-38	-3	-8	4
Cc1nnc(C)n1/N=C/c1ccc(-c2ccccc2Cl)o1	-4	5.2*	-9	8	-6	-3	4.9*
CNc1ncc(C(=O)c2ccc(F)cc2)s1	-5	4.7*	-4	0	4	-10	3
CCOC(=O)c1c(NC2=NS(=O)(=O)c3ccccc32)sc2c1CCCCC2	1	0	0	6	-4	-7	/
O=C1O[C@@H](CO)[C@H](O)[C@@H](O)[C@@H]1O	-3	/	/	/	/	/	/
COc1cc(/C=N/NC(=S)NCCN2CCOCC2)ccc1O	6	7.4*	6	13	-1	-5	5.2*
Cn1c(/C=N/Nc2nc3ccccc3[nH]2)nc2ccccc21	-2	4.9*	8	49*	12	-1	5.0*
COC(=O)N/N=C/c1ccc(-c2cccc(Cl)c2)o1	-2	6.4*	0	7	5	-2	5.1*
C=CC[C@@]1(c2ccc(Br)cc2OC)Oc2ccccc2-c2nccnc21	-5	/	/	-4	/	/	/
CN1C(=O)c2cccc3c(Cl)ccc(c23)C1=O	5	2	14	10	-4	0	/
CC[n+]1c(/C=C(\C)OC)sc2ccccc21	0	5.8*	-2	8	1	-12	5.0*
CCc1nc(SCC(=O)N2CCCC2)c2c(=O)n(C)c(=O)n(C)c2n1	-2	2	1	9	-6	-2	/
CCc1ccc(Nc2n[n+](-c3ccccc3)c(-c3c(Cl)cccc3Cl)s2)cc1	5	0	3	10	-9	-3	/
CN=CC1=C(O)c2ccccc2C1=O	-1	4	1	6	-5	-3	/
COc1cc(C(=O)NN=Cc2ccc(N(C)C)cc2)cc(OC)c1OC	3	5.1*	4	4	13	-5	5.1*
Cc1ccc(/C=C(\C#N)C(=O)NCc2ccco2)o1	5	3	-6	7	6	-4	/
